T cruzi repl: T. cruzi replication inhibition. T. cruzi beta-gal in NIH3T3, luminescence, 90 h. inhibition, % (no concentration beside the values). 1.4% of 300,000 active;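 active = mean inhibition across valid replicates above about 55%, limit read from the data; inconclusive = mean below that limit but half or more replicates reach it; inactive = mean below it, under half of replicates reach it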;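 also: signal also drops with host cell toxicity which is not excluded here; 0% = plate median of DMSO wells and 100% = zero luminescence signal; higher percent means less beta-gal luminescence so fewer parasites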
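Assay system: NIH/3T3 fibroblasts plus reporter T. cruzi. Amount: NIH/3T3 cells, 5,000 per well. Buffer or medium: DMEM, 2% fetal bovine serum. Doses: compound pinned at 50 nL/well, DMSO. Schedule: ≥90 h infection period, 3 h prior cell attachment. Signal: luminescent β-galactosidase signal after 60 min lysis. Read-out: parasite load inhibition, %.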
HIF activator: HIF pathway transcriptional activation | activation, % at 7.5 µM (by protocol) | U2OS HRE-luciferase reporter, luminescence; normalized: DMSO 0%, desferrioxamine 100% | 0.32% of 300,000 active;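 active = mean activation of at least 10% of the iron chelator positive control signal, with at least half of replicates also reaching 10%; inconclusive = mean and replicate majority disagree about reaching 10%; inactive = mean and most replicates under 10%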
A1 inh: inhibitors of the anti-apoptotic protein A1, read as caspase activation | caspase activation, % (test concentration not listed) | MEF A1-2A-BIM cells, Caspase-Glo 3/7 luminescence, 3 h; percent of clofoctol response, vehicle zero | AID 2462 | 0.066% of 330,000 active;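 active = over half of replicate activation scores above 10%, or exactly half above 10 with the replicate mean above 10; inconclusive = replicate mean below 10 yet half the replicates above 10; inactive = over half of replicates below 10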
Beta apoptosis: beta cell apoptosis inhibition; INS-1E cytokine-induced death, ATP luminescence, 48 h; percent of positive-control rescue, neutral wells zero; protection from apoptosis, % (test concentration not listed); 0.8% of 300,000 active;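 active = Every replicate reaches about 75%, or at least half do and their mean reaches it too, limit read from the data; inconclusive = At least half of replicates reach the limit but their mean does not; inactive = Under half of replicates reach the limit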;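 also: 0% = cytokine-treated negative control wells and 100% = positive control rescue; higher means more ATP so stronger rescue from cytokine killing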
KLF5 inhibitor: suppresses KLF5 promoter-driven expression | DLD-1 KLF5 promoter-luciferase reporter, luminescence | inhibition, % at 5 µM | 0.23% of 290,000 active | AID 1700;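 active = inhibition above a per-plate limit of that plate's mean compound inhibition plus 3 SD, cut at about 60% in these data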;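 also: 0% = DMSO wells and 100% = LY294002 at 200 µM; higher means less KLF5 promoter-driven luciferase light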
Active calls of the source: *; ? = inconclusive; / = no result given. In the library only some 2.3% were active in any assay of this set; here they are far more common.

SMILES	T cruzi repl	HIF activator	A1 inh	Beta apoptosis	KLF5 inhibitor
CCCCn1c(N)c(N(CC)C(=O)c2cc(S(=O)(=O)N3CCCCCC3)ccc2OC)c(=O)[nH]c1=O	-0.8	-2.1	0.1	2.8	/
COc1ccc(C2CC(c3ccccc3)=NN2C(=O)COC(=O)c2cccc(S(=O)(=O)N3CCOCC3)c2)cc1 (centres undefined)	72.3*	0.0	0.0	12.6	-7.0
O=C(c1ccc(Cl)cc1)N1CCC(C(=O)N2CCCc3ccccc32)CC1	2.5	0.2	-0.8	0.5	-16.3
CCOC(=O)N1CCN(c2cc(N3CCN(CC)CC3)c(F)cc2[N+](=O)[O-])CC1C (centres undefined)	60.2*	-0.3	0.4	5.2	-1.8
S=C(NCCc1ccccc1)N1CCn2cccc2C1c1cccnc1 (centres undefined)	67.7*	0.0	-0.1	-4.7	-9.7
CC(C)CN(C(=O)COC(=O)C12CC3CC(CC(Cl)(C3)C1)C2)c1c(N)n(Cc2ccccc2)c(=O)[nH]c1=O	5.7	-1.4	-0.2	80.9*	/
OC(CNc1ccccc1)COc1ccc(OCC(O)CNc2ccccc2)cc1 (centres undefined)	62.5*	0.5	0.3	36.0	13.0
CCC(=O)c1ccc(OCC(=O)Nc2cccc(S(=O)(=O)N(C)c3ccccc3)c2)cc1	/	/	0.4	-0.8	/
COc1ccc(O)c(C(=O)c2cnc3nc4ccccc4n3c2)c1	2.8	0.6	0.2	83.3*	16.2
O=C(COC(=O)c1nn(-c2ccccc2C(F)(F)F)cc1O)c1ccc(OC(F)F)cc1	-8.0	0.2	-0.9	-4.3	/
CCCn1c(=O)c(C(=O)NNS(=O)(=O)c2ccc(NC(=O)OC)cc2)c(O)c2ccccc21	2.6	0.2	0.6	-2.3	-4.3
CC(=O)C[C@H](O)CC(=O)[C@H]1OC(=O)[C@@H](C)CCCCc2ccccc21	/	/	0.5	-6.2	/
C[N+]1=C(/C=C/Nc2ccccc2Cl)C(C)(C)c2ccccc21	36.5	-0.9	-0.1	98.9*	-14.5
CCN1CCCc2cc(CN(CCN3CCOCC3)C(=S)Nc3ccccc3C)ccc21	35.4	-0.1	0.3	-4.1	-19.7
O=C(/C=C/c1ccncc1)c1cc(Cl)ccc1O	65.9*	0.8	0.9	8.9	-12.2
Clc1ccc(SCCOCCN2CCCCC2)cc1	?	0.1	0.7	-1.4	-15.7
COc1cccc2sc(Nc3nc(-c4ccccn4)cs3)nc12	74.5*	94.1*	-1.9	110.9*	24.6
Cn1nnnc1SCC(=O)Nc1nc2c(F)c(F)c(F)cc2s1	/	/	-2.2	8.2	/
Cc1noc(C)c1COC(=O)C1CC(O)CN1S(=O)(=O)c1ccc(Cl)cc1 (centres undefined)	-6.7	61.1*	0.2	-13.3	6.0
COc1ccc(C(=O)NC(=S)N(C)C2CCCCC2)cc1Br	59.5*	0.0	-0.1	11.9	-35.7
COc1ccc(NC(=O)COc2coc(CN3c4ccccc4CC3C)cc2=O)cc1 (centres undefined)	-6.7	-0.4	-0.3	/	/
COc1ccc(N(C)S(=O)(=O)c2cccc(C(=O)NCC3CCCCC3)c2)cc1	69.4*	-0.7	/	/	-5.7
Cc1cccc(N2CC(C(=O)NCc3ccco3)CC2=O)c1C (centres undefined)	/	/	-0.1	-1.3	/
O=[N+]([O-])c1ccc(/C=N/Nc2nc(N3CCCCC3)nc(N3CCCCC3)n2)o1	62.8*	-0.5	1.8	46.5	-5.9
CC(C)c1cccc(-c2ccc3c(c2)S(=O)(=O)c2cccc(C(=O)NCc4ccccc4Cl)c2C3=O)c1	/	/	12.1*	-3.8	/
SMILES	T cruzi repl	HIF activator	A1 inh	Beta apoptosis	KLF5 inhibitor
O=C(CNC(=O)c1ccccc1)N/N=C/c1cc(Br)ccc1O	-2.2	4.9	-0.8	74.7	18.0
O=C(Nc1ccncc1)Nc1cccc(Cl)c1	43.3	0.9	0.6	3.7	-18.9
O=C(Nc1nncs1)c1cc(S(=O)(=O)N2CCOCC2)ccc1Cl	-9.8	-0.2	-0.6	-2.6	-13.8
CCC(=O)N1CCN(c2cc(N3CCN(C)CC3)c(F)cc2[N+](=O)[O-])CC1	69.0*	0.0	0.8	-7.5	-9.0
Cc1cc(C(C)(C)C)ccc1OCCOCCN1CCCC1	54.7*	-0.2	0.8	-2.8	-10.6
Clc1ccc(COc2ccccc2CNCc2cccnc2)cc1	?	0.1	-0.2	-4.4	-48.4
CCOc1cc(CNc2ccc(Br)cc2)cc(Br)c1OCC(=O)NC(C)(C)C	65.6*	0.1	1.1	19.3	-37.9
C#CCOCCOCCOCCNc1nc(N2CCN(C(=O)[C@H](CCCCN)n3cc([C@@H](N)CO)nn3)CC2)nc(N2CCN(C(=O)[C@H](Cc3cc4ccccc4[nH]3)n3cc([C@@H](N)CC(C)C)nn3)CC2)n1	2.3	-2.0	2.9	-2.7	-15.4
Nc1ncnc2c1ncn2C1OC(CO)C(O)C1N (centres undefined)	-7.0	0.3	-0.9	/	-10.5
COc1ccc(-c2cc(C3CCN(C(=O)OC(C)(C)C)CC3)[nH]n2)cc1	-5.1	-0.3	-0.3	-5.1	-16.2
CC1CN(CCOCCSc2ccc(Cl)cc2)CC(C)O1 (centres undefined)	61.8*	0.0	1.4	/	-19.1
CCOC(=O)c1ccc(NC(=O)NCc2cccnc2)cc1	3.9	-0.1	-0.2	101.0*	-34.9
O=C(Nc1nc(-c2cccs2)cs1)c1cccc(S(=O)(=O)N2CCCCC2)c1	61.6*	-0.2	-1.3	-4.0	-1.9
C#CCOCCOCCOCCNc1nc(N2CCOCC2)nc(N2CCN(C(=O)CCCCCCCCCCNC(=O)[C@@H]([C@H](C)CC)n3cc(CCCCCN)nn3)CC2)n1	/	/	-0.1	3.7	/
CN1CCN(c2cc(-c3ccccc3)nc3cc(-c4ccc(F)cc4)nn23)CC1	35.4	-2.4	0.8	12.0	-6.0
Cc1noc(C(=O)Nc2sc3c(c2C#N)CCC3)c1Cl	-6.2	14.3*	-2.2	/	-21.8
COc1ccc(CC(=O)Nc2cccc(-c3nnc(-c4ccccc4)o3)c2)cc1OC	5.6	376.2*	/	/	-71.9
FC(F)(F)c1cccc(NC(=S)N(CCCN2CCCC2)Cc2cccn2Cc2ccc(Cl)cc2)c1	71.0*	0.3	2.0	27.5	0.6
CCOC(=O)c1cnc(-n2nc(C)cc2C)nc1NC1CCCCC1	76.3*	-0.2	-0.8	/	-26.7
COc1ccc(S(=O)(=O)NNC(=O)Nc2ccc(C)cc2C)c(OC)c1	-11.3	0.2	-0.5	-4.9	-6.3
CCCCCC(=O)Nc1cc(S(=O)(=O)N2CCOCC2)ccc1N1CCN(C)CC1	64.3*	-0.4	-0.4	0.2	-6.5
CCN(CC(=O)N1CCOCC1)S(=O)(=O)c1cc(Cl)ccc1Cl	3.9	0.3	0.1	-2.1	-2.1
CCN(CC)CCCNc1nc2cc(OC)c(OC)cc2c2nc(-c3cccnc3)nn12	51.6	0.6	0.2	12.4	-30.4
CN1CCN(c2ccc(S(=O)(=O)N3CCCCC3)cc2NC(=O)CSCc2ccccc2)CC1	66.8*	-0.2	0.4	-0.1	-15.3
COc1cc(S(=O)(=O)Nc2ccc3nc(C)sc3c2)ccc1NC(C)=O	/	/	0.4	-0.2	/
CC(=O)c1c(C)oc2ccc(N(C(C)=O)S(=O)(=O)c3cccc4cccnc34)cc12	14.7	0.0	-0.7	104.4*	-11.1
